Runt-CBFb FRET: blocks binding of human RUNX1 Runt domain to CBFb | Q01196+Q13951 | Cerulean-Runt/Venus-CBFb FRET ratio 530/480, 1 h | inhibition, % at 20 µM | 0.46% of 220,000 active | AID 1496;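 active = inhibition over about 50% at 20 µM in the single-dose screen, limit read from the data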;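 note: 0% = DMSO wells and 100% = excess unlabeled CBFb competitor control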
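Reagent – Venus-CBFb binding partner, 100 nM · Assay system – Cerulean-tagged RUNX1 Runt domain (FRET donor) fusion protein · Input – 100 nM per protein · Incubation – two 1 h room-temperature incubations shielded from light · Measured by – FRET fluorescence · Medium – Tris buffer pH 7.5 with salts and BSA · Benchmarks – unlabeled CBFb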
Runt-SMMHC FRET: Runt domain-CBFb-SMMHC interaction inhibition. Q01196+Q13951. Cerulean-Runt/Venus-CBFb-SMMHC FRET ratio 530/480, 1 h. inhibition, % at 20 µM. 0.74% of 220,000 active. AID 1434;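 active = mean inhibition across duplicate retests at 20 µM reaching about 50%, limit read from the data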;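 note: 0% = DMSO wells and 100% = wells with excess untagged CBFb-SMMHC; inhibitors lower the FRET ratio by blocking Runt binding to CBFb-SMMHC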
Wee1 stabilizer: human Wee1 degradation inhibition, primary screen; 1.2% of 220,000 active; HeLa Luc-Wee1K328M stability, luciferase luminescence; 100% = proteasome inhibitor MG132 effect; AID 1321; P30291; reporter increase, % at 5 µM;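 active = activation above the mean of all tested compounds plus 3 SD, set per screening run, cut at about 8.8% in these data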;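 note: cells exposed to compound for 20 h before luminescence read; 0% = DMSO alone and 100% = MG132 at 30 µM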
Target sequence (P30291 whole entry K328M): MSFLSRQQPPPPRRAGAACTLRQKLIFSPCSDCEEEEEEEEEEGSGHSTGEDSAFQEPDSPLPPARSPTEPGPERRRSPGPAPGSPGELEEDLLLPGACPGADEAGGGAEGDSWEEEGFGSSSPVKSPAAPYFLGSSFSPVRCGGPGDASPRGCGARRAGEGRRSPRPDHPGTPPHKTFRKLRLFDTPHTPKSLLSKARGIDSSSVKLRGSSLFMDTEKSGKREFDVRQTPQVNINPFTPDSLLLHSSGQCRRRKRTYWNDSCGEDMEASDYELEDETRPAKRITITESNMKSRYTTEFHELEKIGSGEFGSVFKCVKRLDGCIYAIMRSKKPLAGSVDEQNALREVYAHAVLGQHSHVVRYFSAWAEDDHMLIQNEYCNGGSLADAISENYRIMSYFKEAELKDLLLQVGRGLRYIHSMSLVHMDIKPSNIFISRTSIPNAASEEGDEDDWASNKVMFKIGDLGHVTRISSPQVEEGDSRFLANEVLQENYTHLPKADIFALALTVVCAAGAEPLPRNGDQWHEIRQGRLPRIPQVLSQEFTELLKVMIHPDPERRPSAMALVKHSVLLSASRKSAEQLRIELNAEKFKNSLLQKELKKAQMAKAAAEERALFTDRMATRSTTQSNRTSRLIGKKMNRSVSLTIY
proKLK7 act: proKLK7 (human) activation, primary screen; 0.9% of 370,000 active; activation, % at 7 µM; purified proKLK7, EDANS-DABCYL substrate fluorescence; 100% is mature enzyme control, 0% vehicle; P49862;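 active = activation above the mean of all tested compounds plus 3 SD, computed per campaign excluding outliers beyond control limits, cut at about 13% in these data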
RanGTP-Impb inh: inhibitors of RanGTP-importin-beta interaction, primary screen, biochemical, FRET, CFP-Ran, YFP-importin-beta, homogeneous. inhibition, % (test concentration not listed). 1.1% of 300,000 active. cell-free CFP-Ran/YFP-importin-beta FRET ratio;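 active = more than half of the replicate wells show a fall in the fluorescence ratio signal beyond about 16%, limit read from the data, passing the limit was not always enough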;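 note: 0% = DMSO wells and 100% = Ran loaded with GDP instead of GTP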
AI-2 QS modul: modulates the Vibrio harveyi AI-2 quorum sensing system; 0.4% of 300,000 active; activity change, % at 7.5 µM; Vibrio harveyi JMH597 AI-2 luminescence/OD600 ratio, 9 h; hits give low values; strain lacks LuxN and CqsS sensors; 0 = neutral-control median; AID 2094; in the data active = activity change below about -75%, passing the limit was not always enough;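 note: luminescence divided by OD600 gain over 9 h not by final OD600 alone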
YIC counter: counter-screen YIC FRET for RanGTP-importin-beta inhibitors; shares compounds with RanGTP-Impb inh; Purified YIC probe, intramolecular FRET ratio YFP/CFP; IC50, µM; 40% of 1,000 active;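 active = fitted half-maximal inhibitory concentration no more than tenfold above the top dose tested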
* = called active by the depositor; ? = inconclusive; · = no result shown. This is a sample that favours compounds with a hit; in the whole collection about 2.9% have one here.

SMILES	Runt-CBFb FRET	Runt-SMMHC FRET	Wee1 stabilizer	proKLK7 act	RanGTP-Impb inh	AI-2 QS modul	YIC counter
Oc1c(C=Nc2ccccc2)sc(=S)n1Cc1ccccc1	11.5	45.7	1.6	0.5	39.0*	21.8	43.7*
CCN(CC)S(=O)(=O)c1ccc(NC(=O)c2ccc(Sc3nncn3C)c([N+](=O)[O-])c2)cc1	-3.5	1.6	1.9	0.5	23.3*	26.6	>50
CCSc1nnc(-c2cc(Br)ccc2N=Cc2c(C)[nH]n(-c3ccccc3)c2=O)c(=O)[nH]1	-0.6	-10.0	-1.9	0.2	18.3*	4.1	>50
COc1ccc(C2NC(C(=O)O)Cc3c2[nH]c2ccccc32)cc1CN1CCN(c2ccc(F)cc2)CC1 (configuration not stated)	7.8	38.0	1.1	1.2	23.6*	17.6	8.57*
CCN(C(=O)COC(=O)CNC(=O)c1ccc(C)cc1)c1c(N)n(Cc2ccccc2)c(=O)[nH]c1=O	·	·	·	0.0	·	·	·
Cc1ccc2c(COC(=O)C3CSC4(C)CCC(=O)N34)cc(=O)oc2c1C (configuration not stated)	·	·	·	-0.4	·	·	·
COC(=O)C1=C(N)Oc2cc(C)n(Cc3cccnc3)c(=O)c2C1c1cc(OC)ccc1OC (configuration not stated)	-1.4	1.3	-2.0	0.1	5.2	10.7	·
COc1ccc(CCNC(=O)c2cc3c(=O)n4ccccc4nc3n(Cc3ccco3)c2=N)cc1OC	·	·	·	-2.4	13.2	2.3	·
CC(O)CNc1nc2ccccc2n1CC(=O)NC12CC3CC(CC(C3)C1)C2 (configuration not stated)	-2.8	0.6	-1.1	0.6	22.1*	0.1	>50
O=C1CCCC2=C1C(c1cccc(Br)c1)n1nc(-c3ccco3)nc1N2 (configuration not stated)	·	·	0.2	12.0	0.1	3.6	·
COc1ccc(C2NCCc3c2[nH]c2ccccc32)cc1COc1ccc(F)cc1 (configuration not stated)	-2.5	-5.0	6.9	-0.7	22.2*	28.0	>50
CC[C@]1(C(=O)OC)[C@H]2C(=O)N(Cc3ccccc3)C(=O)[C@H]2[C@H]2CN=C(SC)N21	·	·	·	-0.8	·	·	·
O=C(O)c1c2c(nc3ccccc13)/C(=C/c1ccc(OC(F)F)cc1)CCC2	·	·	·	2.5	30.8*	20.7	>50
Nc1nc2nc(-c3ccc(OCc4ccccc4)cc3)cc(C(F)(F)F)n2n1	79.6*	91.8*	-1.8	-19.5	34.4*	10.8	4.98*
NS(=O)(=O)c1ccc(N=Nc2c[nH]c(=O)c(O)c2)cc1	14.8	9.1	5.5	0.5	28.1*	19.7	>50
COC(=O)c1ccccc1NCc1cc(=O)oc2cc(O)c(O)cc12	·	·	·	-37.1	20.4*	10.2	4.53*
O=c1cn[nH]c2ccccc12	2.0	-9.5	3.7	-0.8	20.7*	13.9	>50
COC(=O)C1=C(C)N(Cc2ccc(C(F)(F)F)cc2)C(=NCc2ccccc2)NC1c1ccc(C(F)(F)F)cc1 (configuration not stated)	·	·	·	-0.3	·	·	·
OCCC1CN(Cc2cccn2-c2cccnc2)CCN1Cc1ccc(F)cc1 (configuration not stated)	-0.3	-0.7	-0.5	0.5	26.9*	43.5	>50
COc1cc2ccc(=O)oc2c(CC=C(C)C)c1OC	-0.2	2.0	·	3.4	2.1	5.9	·
CC1CCCCN1Cc1c(O)ccc2c(=O)c(-c3nc4ccccc4s3)coc12 (configuration not stated)	10.4	25.1	6.3	0.0	38.0*	9.8	<0.38*
CCn1c(O)c(C=Nc2ccccc2)sc1=S	34.7	68.5*	4.4	1.2	36.9*	6.6	16.8*
CC1(C)CC(=O)C/C(=N/Nc2nc3ccccc3s2)C1	4.9	-2.9	-0.9	-0.1	1.2	18.0	·
CCc1nnc(NC(=O)CCn2cnc3ccccc3c2=O)s1	-0.2	2.3	2.0	0.0	-1.6	-40.2	·
C[C@@H]1CCCCO[C@H](CN(C)Cc2ccc3c(c2)OCO3)[C@@H](C)CN([C@H](C)CO)C(=O)c2cc(NC(=O)CCCN(C)C)ccc2O1	·	·	·	·	·	·	>46
SMILES	Runt-CBFb FRET	Runt-SMMHC FRET	Wee1 stabilizer	proKLK7 act	RanGTP-Impb inh	AI-2 QS modul	YIC counter
Nc1c(C(=O)NC2CCCC2)c2nc3ccccc3nc2n1/N=C/c1ccco1	20.8	25.3	0.7	·	26.4*	16.4	9.48*
O=C(/C=C/c1ccccc1[N+](=O)[O-])N1CCN(c2ccc(F)cc2)CC1	0.3	2.3	-1.4	-0.2	23.5*	20.9	>50
CC1=NN(C(=O)c2ccccc2)C(O)(c2ccc(Br)cc2)C1 (configuration not stated)	2.6	-3.3	3.3	0.3	24.3*	38.3	>50
CCCOc1ccc(N2C(=O)CC(N(Cc3ccccc3)N=O)C2=O)cc1 (configuration not stated)	-1.8	-0.9	-3.3	0.0	-1.5	-12.4	·
NC(=O)N/N=C/c1cc(Br)ccc1OCC(=O)NCc1ccccc1	-2.5	10.2	1.7	0.0	-2.2	12.6	·
COc1ccc(N2CCN(C(=O)C3CCN(C(=O)c4cccc(Cl)c4)CC3)CC2)cc1	·	·	·	0.3	-0.5	-0.9	·
CN(C)S(=O)(=O)c1cccc(NC(=O)CNc2cccc(S(=O)(=O)N3CCCCC3)c2)c1	·	·	·	0.6	·	·	·
O=c1cc[nH]c2c1ccc1c(=O)cc[nH]c12	·	·	·	-61.1	0.3	4.5	·
CO[C@@]1(NC(=O)C2SC(=C(C(N)=O)C(=O)O)S2)C(=O)N2C(C(=O)O)=C(CSc3nnnn3C)CS[C@@H]21 (some centres not stated)	·	·	·	0.4	·	·	·
CN1CCCN(Cc2cccc3ccccc23)CC1	·	·	·	0.7	21.7*	9.3	>50
CC1(C)CC(=O)CC(=Nc2ccc3[nH]c(=O)[nH]c3c2)C1	0.1	2.8	-0.7	-0.2	28.5*	33.1	>50
O=C(Nc1ccc(OC(F)(F)F)cc1)c1ccc2nc[nH]c2c1	·	·	·	-0.1	20.1*	0.7	>50
CC(=O)Cc1nsc(NC(=O)c2ccc(-c3cccc(C(F)(F)F)c3)o2)n1	3.3	-0.3	1.0	-0.5	22.2*	0.6	>50
CC(=O)NC12CC3CC(C1)CC(C(=O)N1CCN(S(=O)(=O)c4ccccc4C#N)CC1)(C3)C2	·	·	·	0.3	·	·	·
COc1ccc(CCNC(=O)c2cc3c(=O)n4ccccc4nc3n(CC3CCCO3)c2=N)cc1OC (configuration not stated)	·	·	·	-0.8	18.2*	9.1	27.5*
CCOc1ccc(-c2nc(C#N)c(NCc3ccco3)o2)cc1	-0.5	-3.8	-2.2	-2.8	-2.1	5.1	·
COc1ccc(C(=O)N/N=C/c2c(CO)cnc(C)c2O)cc1	3.5	88.4*	-4.1	-30.2	21.7*	64.8	1.52*
CN1C2C=C3C(C#N)=C(N)C(C#N)(C#N)[C@@H](c4ccsc4)[C@@H]3C1CC2 (some centres not stated)	-0.7	-6.9	2.5	·	-4.3	29.1	·
Cc1ccccc1C(=O)NCC(=O)OCCOc1ccc(C(C)C)c(C)c1	·	·	·	0.3	1.8	?	·
